Assay outcomes: PubChem, several laboratories
In the library only some 4.8% were active in any assay of this set; here they are far more common.
UCH37 inh: blocks the human deubiquitinase UCH37 | 0.33% of 330,000 active | purified proteasome/UCH37, Ub-AMC cleavage fluorescence | Q9Y5K5 | inhibition, % (concentration not given with the values);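 active means mean inhibition over replicate wells above about 20%, limit read from the data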;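 further: 0% = compound-free wells with enzyme and 100% = wells lacking proteasome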
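Assay system: Proteasome-bound UCH37. Buffer or medium: pH 7.4 Tris-HCl (50 mM) with ovalbumin, ATP-MgCl2, DTT. Incubation: 30 min preincubation with enzyme, 25 min cleavage at room temperature. Measured by: fluorescence, ex 355 nm, em 460 nm. Read-out basis: percent inhibition. Control set: wells without proteasome as full block, compound-free enzyme plus substrate as uninhibited.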
ALR H2O2 inh: inhibitors of human sulfhydryl oxidase ALR; 3.8% of 290,000 active; purified ALR, DTT oxidation, H2O2 HRP-luminol luminescence; P55789; inhibition, % (no concentration beside the values);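 active means mean replicate inhibition above about 79%, with every replicate also reaching it, limit read from the data; inconclusive means only one of the two criteria met; inactive means mean below limit and not every replicate reaching it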
Target sequence (P55789 whole entry, looked up): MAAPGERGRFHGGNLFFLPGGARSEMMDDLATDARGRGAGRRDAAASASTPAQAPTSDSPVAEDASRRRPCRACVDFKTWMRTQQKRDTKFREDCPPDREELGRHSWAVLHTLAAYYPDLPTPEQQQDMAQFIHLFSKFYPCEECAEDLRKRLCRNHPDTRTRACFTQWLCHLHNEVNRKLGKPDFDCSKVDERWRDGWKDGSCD
ATG4B inh: blocks human ATG4B protease cleavage of LC3 substrate; Q9Y4P1; ATG4B cleavage of LC3-PLA2, NBD-HPC fluorescence, 1 h; inhibition, % at 8.33 µM; 0.51% of 340,000 active; AID 504462; in the data active means inhibition above about 40%
Target sequence (Q9Y4P1 whole entry, looked up): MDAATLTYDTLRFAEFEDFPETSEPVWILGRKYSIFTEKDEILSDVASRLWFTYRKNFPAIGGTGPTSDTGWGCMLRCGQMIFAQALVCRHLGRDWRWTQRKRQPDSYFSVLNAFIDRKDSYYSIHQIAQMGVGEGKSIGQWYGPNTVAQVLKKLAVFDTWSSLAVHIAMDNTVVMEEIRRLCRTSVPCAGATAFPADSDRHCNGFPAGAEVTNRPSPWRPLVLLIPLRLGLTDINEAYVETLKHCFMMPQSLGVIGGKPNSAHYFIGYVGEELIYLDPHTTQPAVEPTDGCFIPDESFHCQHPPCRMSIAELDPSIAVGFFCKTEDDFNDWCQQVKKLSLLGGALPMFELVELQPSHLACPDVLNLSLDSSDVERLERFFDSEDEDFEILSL
NALP1 inh: NALP1 inhibition | S. cerevisiae NALP1/ASC/caspase-1 growth, X-gal OD620, 72 h | inhibition, % at 10 µM | 0.61% of 280,000 active | AID 2071; in the data active means inhibition mostly above about 24%, no sharp cut-off; inactive means mostly below about 32%
NALP3 yeast inh: NALP3 inhibition in yeast. Yeast reconstituted NLRP3/ASC/caspase-1, beta-gal luminescence, 24 h. inhibition, % at 10 µM. 0.39% of 330,000 active. AID 2825;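 active means inhibition of 50% or more; inactive means inhibition below 50%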;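 further: plate controls were induced DMSO wells for no effect and uninduced yeast grown without galactose for full effect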
Calb FLC: C. albicans growth modulation with fluconazole; C. albicans CaCi-2 + fluconazole, Alamar Blue growth, 48 h; growth inhibition, % (concentration not given with the values); 0.57% of 300,000 active; AID 1979;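 active means growth inhibition above about 58% in most replicates, limit read from the data, passing the limit was not always enough; inconclusive means exactly half the replicates above a set limit; inactive means most replicates below a set limit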;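 further: all wells also contain fluconazole at 8 µg/ml as a sub-toxic cotreatment; 0% = median of DMSO wells and 100% = median of geldanamycin control wells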
Active calls of the source: *; ? = inconclusive; . = no result shown.

SMILES	UCH37 inh	ALR H2O2 inh	ATG4B inh	NALP1 inh	NALP3 yeast inh	Calb FLC
COc1ccc(-n2c(SCC(=O)Nc3ccccc3C)nc(O)c(Cc3ccccc3)c2=O)cc1	0	88*	-3	12	16	17
CC(=O)ON=C(N)c1cnn2c(C(F)(F)F)cc(C(F)(F)F)nc12	2	.	.	.	.	.
CCOc1ccc(CCNC(=O)CCS(=O)(=O)c2ccc(OC)cc2)cc1OCC	30*	-1	1	1	5	9
O=C(NN=Cc1cc2c(cc1Cl)OCO2)c1ccc2c(c1)OCCO2	5	.	.	.	.	.
CN(C)C=Nc1cc(=O)n(C)c(=O)n1Cc1ccccc1	2	.	.	.	.	.
CC(=NNC(=O)Cn1cc([N+](=O)[O-])cn1)c1ccco1	5	.	.	.	.	.
CC(=C/C(=O)O)/C=C/c1ccc([N+](=O)[O-])cc1	11	-30	1	13	.	.
Cc1[nH]nc2c1C(c1ccc(OC(=O)c3ccco3)cc1)C(C#N)=C(N)O2 (centres undefined)	1	52	54*	-4	10	-4
O=S(=O)(/N=C(/Sc1ccccc1)c1ccccc1)c1ccccc1	.	98*	7	8	12	-2
CCN(CC)CCC(c1ccc(N(C)C)cc1)c1c(OC)cc(OC)c2ccc(=O)oc12 (centres undefined)	1	99*	0	-35	-8	-11
COc1ccc(CCNCc2ccc(OCc3ccccc3)cc2)cc1	2	-5	5	45*	47	-3
Cc1ccc(N(CCC#N)C(=O)CSc2ccc3c(c2)OCCO3)cc1	-3	99*	-3	-7	15	-12
COC(=O)c1cc(NC(=O)c2cccc(C(F)(F)F)c2)c(=O)oc1CC=NOCc1cccc(Cl)c1Cl	3	.	.	.	.	.
Cc1cc(Oc2ccccc2)nc(-c2ccccc2O)n1	4	-18	-5	14	21	104*
O=C(Nc1nnc(SCc2cccnc2)s1)C1CC(=O)N(c2ccc(F)cc2)C1 (centres undefined)	1	97*	-2	19	0	15
COc1cc(/C=C2\CCCc3c2nc2ccccc2c3C(=O)O)cc(OC)c1O	15	99*	-3	-13	-11	7
O=C(CN1C(=O)NC2NC(=O)NC21)NN=Cc1ccccc1F (centres undefined)	3	.	.	.	.	.
CCOC(=O)c1ccc(NC(=O)CN2C(=O)CN(C(C)=O)C2=S)cc1	1	99*	2	17	-1	9
CC(C)(C)NC(=O)CSc1nc(Cc2ccccc2)nc2ccccc12	2	98*	-7	-1	22	9
c1ccc2c(c1)nnn2CNc1nccs1	2	99*	12	31	6	-4
COc1ccc(S(=O)(=O)N2CCN(C(=O)COc3ccccc3)CC2)cc1	1	-11	-1	-3	17	1
CCOc1ccc(-n2c(-c3ccc(Br)cc3)c[n+]3c2CCCCC3)cc1	2	-23	1	10	12	103*
O=C(NN=Cc1ccc(F)cc1)c1ccccc1NS(=O)(=O)c1cccs1	4	.	-11	.	-9	.
CCn1c(SCC(=O)NN=Cc2ccc(C)s2)nc2ccccc21	5	.	.	.	.	.
CN(CC(=O)N1CCN(c2cccc(Cl)c2)CC1)S(=O)(=O)c1cnc[nH]1	4	6	-1	26	-8	6
SMILES	UCH37 inh	ALR H2O2 inh	ATG4B inh	NALP1 inh	NALP3 yeast inh	Calb FLC
NC(Cc1ccc([N+](=O)[O-])cc1)=NOC(=O)c1cccc(Br)c1	1	.	.	.	.	.
CCNC(=S)NN=Cc1cccc(OCc2c(F)cccc2Cl)c1	6	.	.	.	.	.
Cc1cc(C)n(-c2nc3ccccc3s2)n1	2	.	7	-16	-5	-23
COC(=O)c1cc(C)sc1NC(=O)c1cccnc1	-31	-8	10	.	32	110*
Cc1ccsc1C=NNc1ncnc2nc[nH]c12	15	.	.	.	.	.
COC(=O)NN=Cc1cc([N+](=O)[O-])cc(Br)c1O	5	.	.	.	.	.
S=c1[nH]nc(C2CCCCC2)n1N=Cc1cccc(Cl)c1Cl	4	.	.	.	.	.
O=c1[nH]c(=S)[nH]nc1Cc1ccc(Cl)c(Cl)c1	2	11	8	-8	18	91*
CCCc1cc(C(N)=O)c(NC(=O)c2ccoc2C)s1	-5	98*	-14	4	15	17
COc1ccccc1NC(c1cccnc1)c1ccc2cccnc2c1O (centres undefined)	7	-8	-3	20	7	82*
CC(=O)c1cccc(NC(=O)CSc2ncc(C(=O)Nc3ccccc3)c(=O)n2C)c1	-82	99*	-7	.	12	8
NC(=S)NC1CCS(=O)(=O)C1 (centres undefined)	4	-11	14	3	11	-29
Cn1cnc([N+](=O)[O-])c1Sc1nc2ccccc2[nH]1	5	99*	5	3	2	-6
COc1cccc(-c2nc(CS(=O)(=O)CC(=O)NCc3ccc(Cl)cc3)c(C)o2)c1	-3	-9	-22	11	3	-1
CCOC(=O)c1[nH]c2ccc(F)cc2c1N=C(C)N(CC)CC	3	80*	-6	5	18	3
O=C(NCc1ccc2c(c1)OCO2)C1CC(=O)N(c2ccc(O)cc2)C1 (centres undefined)	1	99*	-1	12	-3	15
Cc1ccc(NN=Cc2ccc3c(c2)OCCO3)cc1Cl	-2	.	.	.	.	.
COc1ccccc1C(=O)NNC(=S)Nc1ccccc1	5	.	-1	-4	.	10
CC(=O)c1ccc(OCC(O)CN2CCN(c3ccc(F)cc3)CC2)cc1 (centres undefined)	2	98*	-5	24	28	0
Cn1cnc([N+](=O)[O-])c1SCC(=O)NN	7	88*	-3	.	2	0
C[N+]1(CC2COC3(CCCCC3)O2)CCCC1 (centres undefined)	5	0	-3	30	-14	1
Fc1ccc(-c2ncc3ccccn23)cc1	-24	.	-1	16	6	9
O=C1CSC(=Nc2ccccc2[N+](=O)[O-])N1	29*	-10	-4	11	5	-11
COC(=O)CCC(=O)Nc1sc2c(c1C#N)CCCC2	3	-8	-5	1	5	-1
N#CC(=NNc1ccc(F)cc1)C(=N)N1CCCCCC1	6	.	.	.	.	.
O=C(c1ccc(OCC2CCCO2)cc1)N1CCN(c2ccccc2)CC1 (centres undefined)	1	98*	-8	3	5	5
FC(F)(F)c1ccc(C=Nn2c(C3CCCCC3)n[nH]c2=S)cc1	6	.	.	.	.	.
CSc1nsc(SCC(=O)Nc2ccc(Cl)c(C(=O)O)c2)n1	0	6	0	0	18	0
